Measured values taken from ChEMBL document CHEMBL1123371, “5-HT1 and 5-HT2 binding characteristics of some quipazine analogues” (J Med Chem, 1986).
Activity calls are given as the source filed them. The calls are words filed in the database; no cut-off is given here.

What was measured:
Rattus norvegicus [1] = assay: Compound was evaluated in stimulus generalization test using animals trained to discriminate DOM from saline, and the mean responses per min at dose of 0.05 mg/kg; format: functional
Outline: (§1)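 Male Sprague-Dawley rats (n = 10) trained to discriminate 1.0 mg/kg DOM HCl from saline on a two-lever operant task, VI 15-s food reinforcement. Test doses were given ip in random order, 15 min pre-session, with at least three training sessions between tests. Responding was scored in a 2.5-min extinction session. Rats with fewer than five total responses were counted as disrupted.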

[2] = Displacement of [3H]5-HT from 5-hydroxytryptamine 1 receptor of rat cortical membrane homogenates
Rattus norvegicus [3] = assay: Compound was evaluated in stimulus generalization test using animals trained to discriminate DOM from saline, and the mean responses per min at dose of 0.1 mg/kg; format: functional; outline: as §1
Rattus norvegicus [4] = assay: Compound was evaluated in stimulus generalization test using animals trained to discriminate DOM from saline, and the drug appropriate responding at dose of 0.5 mg/kg; Not responding; format: functional, organism-based; parameters: dose 0.5 mg/kg; outline: as §1
Rattus norvegicus [5] = assay: Compound was evaluated in stimulus generalization test using animals trained to discriminate DOM from saline, and the drug appropriate responding at dose of 0.1 mg/kg; format: functional; outline: as §1
Rattus norvegicus [6] = assay: Compound was evaluated in stimulus generalization test using animals trained to discriminate DOM from saline, and the drug appropriate responding at dose of 0.05 mg/kg; format: functional; outline: as §1
Rattus norvegicus [7] = assay: Compound was evaluated in stimulus generalization test using animals trained to discriminate DOM from saline, and the drug appropriate responding at dose of 0.3 mg/kg; Not responding; format: functional, organism-based; parameters: dose 0.3 mg/kg; outline: as §1
Rattus norvegicus [8] = assay: Compound was evaluated in stimulus generalization test using animals trained to discriminate DOM from saline, and the drug appropriate responding at dose of 2.0 mg/kg; Not responding; format: functional, organism-based; parameters: dose 2 mg/kg; outline: as §1
[9] = target: Serotonin 2 (5-HT2) receptor (Rattus norvegicus, UniProt P30994+P08909+P14842); assay: Displacement of [3H]ketanserin from 5-hydroxytryptamine 2 receptor of rat cortical membrane homogenates
Rattus norvegicus [10] = assay: Compound was evaluated in stimulus generalization test using animals trained to discriminate TFMPP from saline, and the mean responses per min at dose of 0.5 mg/kg; format: functional
Outline: (§2)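 Male Sprague-Dawley rats (n = 6) trained to discriminate 0.5 mg/kg TFMPP HCl from saline on a two-lever operant task, VI 15-s food reward. Challenge doses were given ip in random order 15 min before a 2.5-min extinction test, with at least three training sessions between tests. Fewer than five total responses was scored as disruption.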

Rattus norvegicus [11] = assay: Compound was evaluated in stimulus generalization test using animals trained to discriminate TFMPP from saline, and the drug appropriate responding at dose of 0.5 mg/kg; format: functional; outline: as §2
Rattus norvegicus [12] = assay: Stimulus generalization studies in TFMPP trained animals and the number of animals responding /number to receive dose of drug was determined at dose of 0.5 mg/kg; 6/6; format: functional; outline: as §2
Rattus norvegicus [13] = assay: Compound was evaluated in tests of stimulus generalization using animals trained to discriminate DOM from saline, and the drug appropriate responding at dose of 2.7 mg/kg; Not responding; format: functional, organism-based; parameters: dose 2.7 mg/kg; outline: as §1
Rattus norvegicus [14] = assay: Compound was evaluated in stimulus generalization studies in DOM trained animals and the number of animals responding /number to receive dose of drug at dose of 2.2 mg/kg; 2/5; format: functional; outline: as §1
Rattus norvegicus [15] = organism: Rattus norvegicus; assay: Compound was tested for the doses at which the animals would be expected to make approximately 50% of their responses on the DOM-appropriate lever; format: functional
Outline: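 DOM-trained rats (1.0 mg/kg DOM HCl vs saline, two-lever, VI 15 s, food) were given ip doses 15 min before a 2.5-min extinction session. Where >80% of responses fell on the DOM lever (generalization), the dose expected to give about 50% DOM-lever responding was calculated from dose–response data and reported with 95% confidence limits.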

Rattus norvegicus [16] = assay: Compound was evaluated in stimulus generalization test using animals trained to discriminate TFMPP from saline, and the mean responses per min at dose of 2.5 mg/kg; format: functional; outline: as §2
Rattus norvegicus [17] = assay: Compound was evaluated in tests of stimulus generalization using animals trained to discriminate DOM from saline, and the drug appropriate responding at dose of 2.5 mg/kg; format: functional; outline: as §1
Rattus norvegicus [18] = assay: Compound was evaluated in tests of stimulus generalization using animals trained to discriminate DOM from saline, and the mean responses per min at dose of 0.5 mg/kg; format: functional; outline: as §1
Rattus norvegicus [19] = assay: Compound was evaluated in tests of stimulus generalization using animals trained to discriminate DOM from saline, and the drug appropriate responding at dose of 2.0 mg/kg; format: functional; outline: as §1
Rattus norvegicus [20] = assay: Compound was evaluated in tests of stimulus generalization using animals trained to discriminate DOM from saline, and the drug appropriate responding at dose of 3.0 mg/kg; Not responding; format: functional, organism-based; parameters: dose 3 mg/kg; outline: as §1
Rattus norvegicus [21] = assay: Compound was evaluated in stimulus generalization test using animals trained to discriminate TFMPP from saline, and the drug appropriate responding at dose of 1.0 mg/kg; format: functional; outline: as §2
Rattus norvegicus [22] = assay: Compound was evaluated in tests of stimulus generalization using animals trained to discriminate DOM from saline, and the mean responses per min at dose of 2.5 mg/kg; format: functional; outline: as §1
Rattus norvegicus [23] = assay: Compound was evaluated in stimulus generalization studies in DOM trained animals and the number of animals responding /number to receive dose of drug at dose of 3.0 mg/kg; 1/4; format: functional; outline: as §1
Rattus norvegicus [24] = assay: Compound was evaluated in tests of stimulus generalization using animals trained to discriminate DOM from saline, and the drug appropriate responding at dose of 0.5 mg/kg; format: functional; outline: as §1
Rattus norvegicus [25] = assay: Stimulus generalization studies in TFMPP trained animals and the number of animals responding /number to receive dose of drug was determined at dose of 2.5 mg/kg; 5/5; format: functional; outline: as §2
Rattus norvegicus [26] = assay: Compound was evaluated in tests of stimulus generalization using animals trained to discriminate DOM from saline, and the drug appropriate responding at dose of 2.2 mg/kg; Not responding; format: functional, organism-based; parameters: dose 2.2 mg/kg; outline: as §1
Rattus norvegicus [27] = assay: Compound was evaluated in stimulus generalization studies in DOM trained animals and the number of animals responding /number ot receive dose of drug at dose of 2.0 mg/kg; 3/4; format: functional; outline: as §1
Rattus norvegicus [28] = assay: Compound was evaluated in stimulus generalization studies in DOM trained animals and the number of animals responding /number to receive dose of drug at dose of 2.7 mg/kg; 1/4; format: functional; outline: as §1
Rattus norvegicus [29] = assay: Compound was evaluated in stimulus generalization test using animals trained to discriminate TFMPP from saline, and the mean responses per min at dose of 1.0 mg/kg; format: functional; outline: as §2
Rattus norvegicus [30] = assay: Stimulus generalization studies in TFMPP trained animals and the number of animals responding /number to receive dose of drug was determined at dose of 1 mg/kg; 3/4; format: functional; outline: as §2
Rattus norvegicus [31] = assay: Compound was evaluated in stimulus generalization test using animals trained to discriminate TFMPP from saline, and the drug appropriate responding at dose of 2.5 mg/kg; format: functional; outline: as §2
Rattus norvegicus [32] = assay: Stimulus generalization studies in TFMPP trained animals and the number of animals responding /number to receive dose of drug was determined at dose of 0.5 mg/kg; 3/3; format: functional; outline: as §2
Rattus norvegicus [33] = assay: Compound was evaluated in stimulus generalization studies in DOM trained animals and the number of animals responding /number to receive dose of drug at dose of 0.5 mg/kg; 3/3; format: functional; outline: as §1
Rattus norvegicus [34] = assay: Compound was evaluated in stimulus generalization studies in DOM trained animals and the number of animals responding /number to receive dose of drug at dose of 2.5 mg/kg; 3/6; format: functional; outline: as §1
Rattus norvegicus [35] = assay: Compound was evaluated in tests of stimulus generalization using animals trained to discriminate DOM from saline, and the mean responses per min at dose of 2.0 mg/kg; format: functional; outline: as §1
Rattus norvegicus [36] = assay: Stimulus generalization studies in TFMPP trained animals and the number of animals responding /number to receive dose of drug was determined at dose of 1.0 mg/kg; 10/10; format: functional

SMILES: c1ccc(N2CCNCC2)cc1 [PHENYLPIPERAZINE]
- Mean response/min (Rattus norvegicus [1]): 13.1
- Ki [2]: 0.135 µM
- Mean response/min (Rattus norvegicus [3]): 11.9
- Drug responding (Rattus norvegicus [4]): inactive
- Drug responding (Rattus norvegicus [5]): 8%
- Drug responding (Rattus norvegicus [6]): 7%
- Drug responding (Rattus norvegicus [7]): inactive
- Drug responding (Rattus norvegicus [8]): inactive
- Ki [9]: 2.1 µM

SMILES: CCCN(CCC)c1ccc2ccccc2n1
- Ki [2]: 25 µM
- Ki [9]: 50 µM

SMILES: Nc1cnc2ccccc2c1
- Ki [2]: 56 µM
- Ki [9]: > 300 µM

SMILES: COc1cccc2ccc(N)nc12
- Ki [2]: 10.4 µM
- Ki [9]: 35 µM

SMILES: c1ccc2nc(N3CCCCC3)ccc2c1
- Ki [2]: > 100 µM
- Ki [9]: > 150 µM

SMILES: FC(F)(F)c1cccc(N2CCNCC2)c1
- Mean response/min (Rattus norvegicus [10]): 18.2
- Drug responding (Rattus norvegicus [11]): 92%
- Activity (Rattus norvegicus [12]): 6

SMILES: COc1cccc2ccc(N3CCCCC3)nc12
- Ki [2]: 33 µM
- Ki [9]: 71 µM

SMILES: c1ccc2nc(N3CCNCC3)ccc2c1 [QUIPAZINE]
- Ki [2]: 0.23 µM
- Ki [9]: 0.23 µM

SMILES: COc1cccc2ccc(N3CCN(C)CC3)nc12
- Ki [2]: 1.9 µM
- Ki [9]: 1.2 µM

SMILES: CCCN(CCC)c1ccc2cccc(OC)c2n1
- Ki [2]: 45 µM
- Ki [9]: 50 µM

SMILES: c1ccc2c(N3CCNCC3)cccc2c1
- Drug responding (Rattus norvegicus [13]): inactive
- Activity (Rattus norvegicus [14]): 2
- ED50 (Rattus norvegicus [15]): 1 mg/kg
- Mean response/min (Rattus norvegicus [16]): 16.4
- Drug responding (Rattus norvegicus [17]): 37%
- Mean response/min (Rattus norvegicus [18]): 18
- Ki [2]: 0.005 µM
- Drug responding (Rattus norvegicus [19]): 7%
- Drug responding (Rattus norvegicus [20]): inactive
- Drug responding (Rattus norvegicus [21]): 41%
- Mean response/min (Rattus norvegicus [22]): 2.6
- Mean response/min (Rattus norvegicus [10]): 19.1
- Activity (Rattus norvegicus [23]): 1
- Drug responding (Rattus norvegicus [24]): 14%
- Activity (Rattus norvegicus [25]): 5
- Drug responding (Rattus norvegicus [26]): inactive
- Activity (Rattus norvegicus [27]): 3
- Activity (Rattus norvegicus [28]): 1
- Mean response/min (Rattus norvegicus [29]): 17.3
- Activity (Rattus norvegicus [30]): 3
- Drug responding (Rattus norvegicus [11]): 15%
- Drug responding (Rattus norvegicus [31]): 96%
- Activity (Rattus norvegicus [32]): 3
- Activity (Rattus norvegicus [33]): 3
- Activity (Rattus norvegicus [34]): 3
- Mean response/min (Rattus norvegicus [35]): 8.8
- Ki [9]: 0.018 µM

SMILES: COc1cccc2ccc(N3CCNCC3)nc12
- Ki [2]: 0.415 µM
- Ki [9]: 0.31 µM

SMILES: COc1cc(CC(C)N)c(OC)cc1C (stereo not given) [DOM]
- Activity (Rattus norvegicus [36]): 10

SMILES: NC1CCc2ccccc2C1 (stereo not given)
- Ki [2]: 0.38 µM
- Ki [9]: 11.1 µM
